In ChEMBL document CHEMBL4368914, “Tricyclic Indazoles-A Novel Class of Selective Estrogen Receptor Degrader Antagonists” (J Med Chem, 2019):
pIC50: −log10 of the molar value.

Legend:
[1] = Efflux ratio of apparent permeability in human Caco2 cells at 10 uM; type: ADME, cell-based; details: Caco-2
Summary of the method: (§1)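 Compound at 10 μM incubated on cultured Caco-2 or MDCK cells. Permeability was measured apical-to-basolateral and basolateral-to-apical, and efflux ratio was taken as (B to A)/(A to B).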

[2] = Volume of distribution at steady state in dog at 0.5 mg/kg, iv or 1 mg/kg, po; type: ADME, organism-based, Canis lupus familiaris; details: in vivo, read-out: Vdss
Summary of the method: (§2)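 Single IV dose of 0.5 mg/kg and oral dose of 1 mg/kg in rat and dog. Both routes were formulated in 5% DMSO:95% hydroxypropyl β-cyclodextrin (30% w/v), at 1 mL/kg IV and 4 mL/kg PO.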

[3] = Apparent permeability in MDCK cells at 10 uM; type: ADME, cell-based, Canis lupus familiaris; details: dog; summary of the method: as §1
Mus musculus [4] = assay: In vivo antagonist activity at ERalpha in tumor of human MCF7 cells xenografted in SCID CB17 mouse assessed as reduction in normalized PR levels at 5 mg/kg, po administered once daily for 3 days measured after 24 hrs post last dose by Western blot analysis relative to control; type: functional; set-up: scale not given: the % may be the effect or the level left
Summary of the method: (§3)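 Male SCID mice carried a 0.5 mg/21 day s.c. estrogen pellet, with 5x10^6 MCF-7 cells implanted s.c. in the hind flank 24 h later. Groups of 5 were randomised at 0.5–0.8 cm³ and gavaged once daily for 3 d in PEG400/Captisol/water vehicle at 10 ml/kg. Tumours were taken 24 h post-dose, and PR was read by Western blot normalized to vinculin.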

[5] = Fraction unbound in 10% human plasma by equilibrium dialysis; type: ADME, cell-free; details: 10% plasma
Summary of the method: (§4)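 Equilibrium dialysis from DMSO stock in 10% plasma, either Alderley Park Han Wistar rat plasma or human plasma.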

[6] = Fraction unbound in dog plasma by equilibrium dialysis; type: ADME, cell-free, Canis lupus familiaris
[7] = AUC in rat at 1 mg/kg, po; type: ADME, organism-based; details: in vivo, read-out: AUC; summary of the method: as §2
[8] = Oral bioavailability in rat at 1 mg/kg; type: ADME, organism-based; details: in vivo; summary of the method: as §2
Mus musculus [9] = assay: In vivo antagonist activity at ERalpha in tumor of human MCF7 cells xenografted in po dosed SCID CB17 mouse assessed as reduction in PR levels administered once daily for 3 days measured after 24 hrs post last dose by Western blot analysis; type: functional, organism-based; summary of the method: as §3
Cytochrome P450 2D6 = Cytochrome P450 2D6 (Homo sapiens, UniProt P10635); assay: Inhibition of CYP2D6 in human liver microsomes; type: ADME
Chain of Cytochrome P450 2D6 (P10635 whole entry, canonical isoform): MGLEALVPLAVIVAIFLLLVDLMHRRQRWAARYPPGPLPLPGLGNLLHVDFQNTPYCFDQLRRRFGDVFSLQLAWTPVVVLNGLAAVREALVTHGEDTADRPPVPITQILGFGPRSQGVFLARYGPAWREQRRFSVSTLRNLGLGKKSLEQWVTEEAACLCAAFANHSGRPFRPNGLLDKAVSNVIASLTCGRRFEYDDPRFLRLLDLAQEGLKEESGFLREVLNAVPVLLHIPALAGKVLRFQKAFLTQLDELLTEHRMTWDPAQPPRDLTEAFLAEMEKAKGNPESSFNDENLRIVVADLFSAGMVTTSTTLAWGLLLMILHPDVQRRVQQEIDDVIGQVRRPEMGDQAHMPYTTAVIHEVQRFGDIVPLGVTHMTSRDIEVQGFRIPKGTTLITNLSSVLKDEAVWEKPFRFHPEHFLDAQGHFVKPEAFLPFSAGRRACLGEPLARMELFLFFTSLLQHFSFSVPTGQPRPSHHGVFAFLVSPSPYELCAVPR
Summary of the method: (§5)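 High-throughput human liver microsome assay across a panel of five CYP isoforms, giving IC50.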

Cytochrome P450 2C9 = Cytochrome P450 2C9 (Homo sapiens, UniProt P11712); assay: Inhibition of CYP2C9 in human liver microsomes; type: ADME; summary of the method: as §5
Chain of Cytochrome P450 2C9 (P11712 whole entry): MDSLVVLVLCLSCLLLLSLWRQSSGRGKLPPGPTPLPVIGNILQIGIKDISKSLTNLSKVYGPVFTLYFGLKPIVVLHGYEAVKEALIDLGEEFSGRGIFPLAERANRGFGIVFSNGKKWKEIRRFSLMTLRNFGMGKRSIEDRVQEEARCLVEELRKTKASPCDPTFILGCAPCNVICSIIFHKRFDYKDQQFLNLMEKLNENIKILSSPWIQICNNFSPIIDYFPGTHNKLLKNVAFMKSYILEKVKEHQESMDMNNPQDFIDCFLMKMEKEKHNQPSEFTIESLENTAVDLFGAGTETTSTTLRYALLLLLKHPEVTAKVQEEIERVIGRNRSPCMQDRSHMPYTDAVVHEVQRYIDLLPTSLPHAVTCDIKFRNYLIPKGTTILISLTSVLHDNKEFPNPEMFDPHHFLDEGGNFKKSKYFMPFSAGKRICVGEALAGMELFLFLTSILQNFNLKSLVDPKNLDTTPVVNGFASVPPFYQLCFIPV

Estrogen receptor [10] = biological target: T1, Estrogen receptor (Homo sapiens, UniProt P03372); assay: Induction of ERalpha degradation in human MCF7 cells after 18 to 24 hrs by in multiplexed cell assay; type: cell-based
T1 sequence (P03372 whole entry): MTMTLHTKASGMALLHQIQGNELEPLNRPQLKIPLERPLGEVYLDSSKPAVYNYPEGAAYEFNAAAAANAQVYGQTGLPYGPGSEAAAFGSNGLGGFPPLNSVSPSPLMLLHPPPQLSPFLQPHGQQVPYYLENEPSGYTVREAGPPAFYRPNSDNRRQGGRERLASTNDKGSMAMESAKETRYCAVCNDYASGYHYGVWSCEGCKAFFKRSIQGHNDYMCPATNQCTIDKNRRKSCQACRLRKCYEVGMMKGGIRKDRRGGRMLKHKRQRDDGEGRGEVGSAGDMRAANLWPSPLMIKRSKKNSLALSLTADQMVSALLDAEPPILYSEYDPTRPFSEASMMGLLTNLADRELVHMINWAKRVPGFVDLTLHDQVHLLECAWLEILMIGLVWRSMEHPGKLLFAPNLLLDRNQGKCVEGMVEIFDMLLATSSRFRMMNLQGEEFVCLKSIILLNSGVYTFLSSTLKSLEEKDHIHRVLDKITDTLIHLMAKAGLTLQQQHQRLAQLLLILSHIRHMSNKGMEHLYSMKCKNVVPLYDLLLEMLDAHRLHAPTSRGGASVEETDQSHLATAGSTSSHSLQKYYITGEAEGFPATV
Summary of the method: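 MCF-7 cells were kept at 37 °C, 5% CO₂ in phenol red-free RPMI1640 with 5% charcoal-stripped FCS and 2 mmol/L glutamine. Compounds came from 10 mmol/L DMSO stocks.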

[11] = Fraction unbound in Alderley Park Han Wistar rat plasma by equilibrium dialysis; type: ADME, cell-free; summary of the method: as §4
[12] = Stability in pH 7.4 deuterated buffer by 1H NMR spectroscopy; type: physicochemical
Summary of the method: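 Compound diluted from a 25 mM DMSO-d6 stock to a final 1 mM in each deuterated buffer. Followed by ¹H NMR (500 MHz, water suppression, 64 scans) and LC-MS at 0, 24, 72 and 192 h (8 days).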

[13] = AUC in dog at 1 mg/kg, po; type: ADME, organism-based, Canis lupus familiaris; details: in vivo; summary of the method: as §2
[14] = Apparent permeability in human Caco2 cells at 10 uM; type: ADME, cell-based; details: Caco-2; summary of the method: as §1
[15] = biological target: T2, Estrogen receptor (Homo sapiens) (UniProt P03372); assay: Induction of ERalpha degradation in human MCF7 cells after 24 hrs by Western blot analysis; type: cell-based
T2 sequence (whole entry): T1 sequence (P03372 whole entry)
Summary of the method: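 MCF-7 cells in phenol red-free RPMI1640 with 5% charcoal-stripped FCS and 2 mmol/L glutamine (37 °C, 5% CO₂) exposed to a range of concentrations for 24 h. Total protein extracted and immunoblotted with anti-ER (SP1) and GAPDH antibodies diluted in 5% milk-PBS-Tween. Detection by enhanced chemiluminescent HRP substrate and imager.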

Estrogen receptor [16] = biological target: T1, Estrogen receptor; assay: Induction of ERalpha degradation in human MCF7 cells assessed as reduction in ERalpha protein expression after 5 hrs in presence of […] tamoxifen by formaldehyde-staining based assay; type: cell-based
Cytochrome P450 2C19 = Cytochrome P450 2C19 (Homo sapiens, UniProt P33261); assay: Inhibition of CYP2C19 in human liver microsomes; type: ADME; summary of the method: as §5
Chain of Cytochrome P450 2C19 (P33261 whole entry): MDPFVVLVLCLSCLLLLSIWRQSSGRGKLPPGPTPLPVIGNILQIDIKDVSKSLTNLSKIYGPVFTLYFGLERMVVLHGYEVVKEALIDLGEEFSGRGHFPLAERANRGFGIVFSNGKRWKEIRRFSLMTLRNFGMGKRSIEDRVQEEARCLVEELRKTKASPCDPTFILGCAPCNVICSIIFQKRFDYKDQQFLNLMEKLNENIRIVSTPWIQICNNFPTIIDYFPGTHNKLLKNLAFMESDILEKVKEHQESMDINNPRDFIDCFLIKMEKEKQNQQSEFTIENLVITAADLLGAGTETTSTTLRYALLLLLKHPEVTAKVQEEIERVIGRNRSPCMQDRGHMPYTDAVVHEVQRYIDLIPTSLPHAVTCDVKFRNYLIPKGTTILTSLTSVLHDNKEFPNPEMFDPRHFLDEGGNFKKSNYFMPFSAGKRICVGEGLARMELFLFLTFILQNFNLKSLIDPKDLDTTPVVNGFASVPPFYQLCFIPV

[17] = Solubility of the compound in phosphate buffer at pH 7.4 after 24 hrs; type: physicochemical
Summary of the method: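 Solubility in aqueous phosphate buffer at pH 7.4 after 24 h at 25 °C.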

[18] = Efflux ratio of apparent permeability in MDCK cells at 10 uM; type: ADME, cell-based, Canis lupus familiaris; details: dog; summary of the method: as §1
MCF7 = assay: Antitumor activity against human MCF7 cells xenografted in SCID CB17 mouse assessed as tumor growth inhibition at 20 mg/kg, po administered once daily and measured on day 20 of dosing relative to control; details: read-out: TGI
[19] = Lipophilicity, log D of the compound at pH 7.4 by shake flask method; type: physicochemical; details: buffer
Summary of the method: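 Shake-flask measurement of logD at pH 7.4.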

[20] = Intrinsic clearance in dog hepatocytes assessed per million cells; type: ADME, cell-based, Canis lupus familiaris, Hepatocyte; details: read-out: CLH
Summary of the method: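 Rate of metabolism (µl/min/10⁶ cells) measured from DMSO stock in isolated hepatocytes diluted to 1x10⁶ cells/mL.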

Estrogen receptor [21] = biological target: T1, Estrogen receptor; assay: Binding affinity to recombinant human GST-tagged ERalpha LBD expressed in baculovirus-infected insect cells by lantha screen assay
[22] = Half life in rat at 0.5 mg/kg, iv or 1 mg/kg, po; type: ADME, organism-based; details: in vivo; summary of the method: as §2

Structure (SMILES): C[C@@H]1Cc2c(ccc3[nH]ncc23)[C@@H](c2c(F)cc(/C=C/C(=O)O)cc2F)N1CC(C)(C)F
- efflux ratio at 10 µM [1]: 1.4
- Vd [2]: 0.58 L/kg
- Papp at 10 µM [3]: 11 ×10⁻⁶ cm/s
- Activity (Mus musculus [4]): 74%
- fraction unbound [5]: 0.0058
- fraction unbound [6]: 0.0032
- AUC [7]: 0.83 µM·h
- bioavailability [8]: 31%
- Activity (Mus musculus [9]): Dose-dependent effect
- pIC50 (Cytochrome P450 2D6): < 4.52
- pIC50 (Cytochrome P450 2C9): 5.60
- pIC50 (Estrogen receptor [10]): 9.60
- fraction unbound [11]: 0.0083
- Stability [12]: Stable
- AUC [13]: 3.2 µM·h
- Papp at 10 µM [14]: 6.9 ×10⁻⁶ cm/s
- Activity [15]: Dose-dependent effect
- pIC50 (Estrogen receptor [16]): 8.10
- pIC50 (Cytochrome P450 2C19): < 4.52
- solubility at 24 h [17]: > 1000 µM
- efflux ratio at 10 µM [18]: 0.6
- inhibition in vivo at 20 mg/kg (MCF7): 80%
- logD [19]: 2.6
- hepatocyte CLint [20]: 17 µL/min/1e6 cells
- pIC50 (Estrogen receptor [21]): 9.50
- half-life [22]: 1.2 h
